Rows were chosen to be rich in hits. Some 1.5% of all compounds tested hit in one or more screens of this group.
CXCR6 inh: CXCR6 (human) receptor inhibition | 0.36% of 360,000 active | CHO-K1 PathHunter CXCR6 beta-arrestin, luminescence | O00574 | inhibition, % at 20 µM | AID 602244; in the data active = inhibition above about 34%, passing the limit was not always enough;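 note: antagonist mode with CXCL16 agonist at 10 nM final; 0% = 10 nM CXCL16 with DMSO and 100% = unstimulated wells without agonist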
APJ agonist: agonists of human APJ apelin receptor; activation, % at 20 µM; CHO-K1 APJ PathHunter beta-arrestin, luminescence; 0% DMSO wells, 100% apelin; P35414; 0.11% of 330,000 active; AID 2520;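 active = activation more than six SD over the plate average, tested at 20 µM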;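 note: 0% = DMSO alone and 100% = apelin-13 at 10 nM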
Target sequence (P35414 whole entry, looked up): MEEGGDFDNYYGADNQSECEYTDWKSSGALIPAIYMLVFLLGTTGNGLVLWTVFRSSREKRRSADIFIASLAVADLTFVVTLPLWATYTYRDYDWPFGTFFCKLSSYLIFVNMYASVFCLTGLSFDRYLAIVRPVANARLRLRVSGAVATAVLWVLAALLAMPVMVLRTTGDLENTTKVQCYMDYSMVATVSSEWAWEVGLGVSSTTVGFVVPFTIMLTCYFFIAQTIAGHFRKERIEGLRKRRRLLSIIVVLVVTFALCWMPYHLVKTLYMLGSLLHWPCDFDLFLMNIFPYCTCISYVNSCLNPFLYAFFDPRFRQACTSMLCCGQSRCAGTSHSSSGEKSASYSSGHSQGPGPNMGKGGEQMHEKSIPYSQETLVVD
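system = engineered CHO-K1 APJ arrestin reporter cells | input = 1000 cells per well | timing = overnight seeding, 90 min compound at 25 °C, 1 h detection | measured by = enzyme-fragment complementation luminescence | read-out = beta-arrestin recruitment to APJ as agonist activity, luminescent signal | control set = negative DMSO alone, positive Apelin-13 at 10 nM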
EBI2 block: EBI2 (human) antagonism; P32249; EBI2 beta-arrestin recruitment, luminescence, 7a,25-OHC stimulated; inhibition, % at 5 µM; 0.81% of 360,000 active; AID 651636; in the data active = inhibition above about 38%;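 note: enzyme fragment complementation signal reports receptor beta-arrestin coupling in cells; 0% = agonist plus DMSO wells and 100% = wells without agonist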
CCR6 antagonist: blocks CCL20-driven beta-arrestin recruitment at human CCR6; 0.49% of 340,000 active; inhibition, % at 20 µM; CHO-K1 CCR6 PathHunter beta-arrestin, luminescence, CCL20-stimulated;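 active = compounds whose inhibition of the agonist-driven luminescence signal at 20 µM reaches about 50%, limit read from the data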;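 note: cells stimulated with CCL20 at 14 nM final; plate controls were DMSO with CCL20 for no effect and DMSO without agonist for full effect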
APJ antagonist: blocks the human apelin receptor APJ | P35414 | CHO-K1 APJ beta-arrestin complementation, luminescence | 0.32% of 330,000 active | inhibition, % at 20 µM;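 active = inhibition above about 40% at 20 µM, limit read from the data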;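 note: cells challenged with 10 nM apelin-13 agonist together with compound; plate controls were apelin-13 plus DMSO wells for no effect and DMSO wells lacking apelin-13 for full effect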
EBI2 antag conf: EBI2 (human) antagonism, single concentration confirmation; shares compounds with EBI2 block; EBI2 beta-arrestin luminescence, 7a,25-OHC antagonism; inhibition, % at 5 µM; 29% of 2,400 active;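 active = inhibition of at least 50%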
EBI2 ag: EBI2 agonism counter-screen; shares compounds with EBI2 block; EBI2-expressing cells, agonist mode, luminescence, 60 min; 0% vehicle, 100% 7α,25-dihydroxycholesterol control; AID 652000; 2,400 tested, under 10 active; activation, % at 5 µM;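 active = activation of at least 50%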
bGal counter: beta-galactosidase inhibition counter-screen | shares compounds with EBI2 block | purified beta-galactosidase, luminescent Galacton Star, 15 min | inhibition, % at 5 µM | 1% of 2,400 active | AID 652176;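 active = replicate-average signal at least 3 plate SD below neutral wells, shown as high inhibition, flagging enzyme-inhibiting false positives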;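 note: 0% = DMSO wells with enzyme and 100% = wells lacking enzyme; higher means stronger loss of beta-gal luminescence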
* marks the source's active call; other numbers are inactive results; . = no result given.

SMILES | CXCR6 inh | APJ agonist | EBI2 block | CCR6 antagonist | APJ antagonist | EBI2 antag conf | EBI2 ag | bGal counter
Cc1ccc(C2=CC(=O)C[C@H](c3ccc4c(c3)OCO4)C2)cc1 | 4 | -1 | 48* | 18 | 2 | 37 | 1 | 10
CN(C)CCCN(C(=O)CCc1ccccc1)c1nc2c(F)cccc2s1 | 0 | -1 | -10 | 14 | 2 | . | . | .
O=C(Cc1ccccc1)NC(=S)Nc1ccc2oc(-c3ccccc3F)nc2c1 | 12 | -2 | 39* | 36 | 9 | 22 | 0 | 6
S=C1NC[C@H](CC2CCCCC2)N1CCc1cccc2ccccc12 | -2 | -8 | 51* | 21 | 5 | 20 | 1 | 8
Nc1ccc(-c2nc3ccccc3o2)cc1 | -9 | 0 | 4 | -7 | 4 | . | . | .
CCOc1ccc(NC(=O)Nc2ccc3nsnc3c2)cc1 | 3 | -4 | 9 | 18 | 5 | . | . | .
O=C1[C@@H]2Cc3c([nH]c4ccccc34)C(c3cccc([N+](=O)[O-])c3)N2C(=O)CN1C1CCN(Cc2ccccc2)CC1 (some centres not stated) | 10 | -3 | 41* | . | 1 | 37 | 0 | 5
COc1ccc([N+](=O)[O-])cc1NC(=O)C(C)N(C)Cc1ccc(Br)cc1 (configuration not stated) | 12 | -3 | 37 | 17 | 9 | . | . | .
OC[C@@H]1CN(Cc2ccc(F)cc2)C[C@H](n2cnc3c(NC4CC4)ncnc32)O1 | -6 | . | 65* | . | . | 66* | 1 | 9
O[C@@H]1C[C@H](c2ccc(Cl)cc2)N(Cc2cccs2)C[C@H]1n1cc(-c2ccc(F)cc2)nn1 | -5 | . | 9 | . | . | . | . | .
Cc1cccc(NC(=O)c2cc3c(=O)n4ccccc4nc3n(CC(C)C)c2=N)c1 | 9 | 0 | 8 | 29 | -40 | . | . | .
O=C(CNC(=O)c1ccc(S(=O)(=O)N2CCCC2)cc1)N/N=C/c1ccc(Cl)cc1Cl | -8 | -3 | 75* | 11 | -4 | 48 | 1 | 2
COc1ccc(-n2c(COc3ccccc3)nnc2SCC(N)=O)cc1 | -5 | -1 | 49* | -7 | -3 | 3 | -1 | -11
O=C(O)c1ccccc1NC(=O)C1CCN(S(=O)(=O)c2ccc3c(c2)OCCO3)CC1 | 6 | . | -6 | . | . | . | . | .
COc1ccccc1C1CCN(C(=O)c2ccc(Cl)cc2)CC1 | 7 | 0 | 88* | 16 | 6 | 70* | 2 | 5
COc1cc(-c2nc3cc(C)ccn3c2NC2CCCCC2)ccc1-c1ccc(C(C)=O)cc1 | 10 | 7 | 59* | 8 | 13 | 46 | -2 | -2
O=C1Nc2ccccc2-n2nnnc2C1N1CCc2ccccc2C1 (configuration not stated) | . | . | -4 | . | . | . | . | .
O=C(Nc1ccc(Cl)cc1)N1CCC(c2ccccc2)C1 (configuration not stated) | 2 | -1 | 87* | 19 | -6 | 55* | -1 | -8
Cc1ccc(CNC(=O)c2ccc(N3CCC4(CC3)CC(c3ccccc3)=NO4)c(N)c2)cc1 | -3 | 8 | 45* | -1 | 14 | 19 | -1 | -13
COc1ccccc1Cc1c(-c2ccc(C#N)cc2)nc2c(C)cc(Br)cn12 | 4 | . | 16 | . | . | . | . | .
O=C(CN1CCN(C(=O)C2CCN(C(=O)/C=C/c3ccccc3)CC2)CC1)Nc1ccc(F)cc1 | 5 | . | 62* | 6 | . | 28 | 0 | 8
Clc1ccc(CN(CC2CCCO2)C(c2cccs2)c2nnnn2C2CCCC2)cc1 (configuration not stated) | 10 | -1 | 49* | 32 | 15 | 4 | -1 | -13
COc1cccc(N(CC(=O)NCCSc2ccccc2)S(C)(=O)=O)c1 | 2 | -1 | 29 | -4 | 13 | . | . | .
COCCN1C(=O)CN(S(C)(=O)=O)CC1(C)C(=O)NCc1ccccc1 (configuration not stated) | . | . | -5 | . | . | . | . | .
C[C@@H]1CN([C@@H](C)CO)C(=O)c2cc(NS(=O)(=O)c3ccc(F)cc3)ccc2O[C@@H](C)CCCCO[C@H]1CN(C)C(=O)NC1CCCCC1 | 3 | . | 2 | . | . | . | . | .

High-throughput results from PubChem BioAssay.
